Experimental data of several laboratories.
Each line is one published result; the experiments were not run side by side.
Target: Phosphatidylinositol 5-phosphate 4-kinase type-2 gamma (PIP4K2C, Homo sapiens, UniProt Q8TBX8)
Sequence (Q8TBX8 1-421, as in one of the studies): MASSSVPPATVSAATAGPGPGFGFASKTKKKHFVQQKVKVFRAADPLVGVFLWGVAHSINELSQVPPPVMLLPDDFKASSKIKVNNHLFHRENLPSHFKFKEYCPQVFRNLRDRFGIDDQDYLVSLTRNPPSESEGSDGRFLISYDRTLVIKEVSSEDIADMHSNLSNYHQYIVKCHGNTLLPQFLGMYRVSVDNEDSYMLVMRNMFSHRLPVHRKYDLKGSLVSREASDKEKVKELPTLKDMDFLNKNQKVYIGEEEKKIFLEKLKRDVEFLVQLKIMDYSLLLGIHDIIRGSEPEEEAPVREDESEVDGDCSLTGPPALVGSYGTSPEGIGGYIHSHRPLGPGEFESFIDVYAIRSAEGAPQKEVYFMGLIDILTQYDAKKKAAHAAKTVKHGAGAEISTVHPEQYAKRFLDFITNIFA

CN(C)c1nccc(-c2cnc3ncccn23)n1  remaining binding (binding; 1 µM): 93%
Cc1cc(C)c(-n2ccn3nc(-c4cccnc4)cc23)cc1NC(=O)c1cc(C#N)cc(S(F)(F)(F)(F)F)c1  remaining binding (cell-free assay, competition with immobilised ligand; 0.1 µM): 89.9%
FC(F)(F)Oc1cccc(-c2cnc3ccc(-c4ccncc4)nn23)c1  remaining binding (cell-free assay, competition with immobilised ligand; 5 µM): 32%
CC(=O)N1CCC(c2ccc(C(=O)NC3=NCCN3)cc2C(F)(F)F)CC1  remaining binding (cell-free assay, competition with immobilised ligand; 1 µM): 94%
c1cncc(-c2cccc(Nc3nccc(NC4CCCCC4)n3)c2)c1  remaining binding (binding, competition with immobilised ligand; 10 µM): 21%
F[C@@H]1CCN(c2nccc(-c3cnn4ncccc34)n2)C1  remaining binding (binding; 1 µM): 100%
Cn1cc(Cl)c2c(Oc3c(F)cc(Nc4cc(Cl)nc(N)n4)cc3F)ccnc21  remaining binding (cell-free assay, competition with immobilised ligand; 0.1 µM): 96%
C=CC(=O)N1CCC(C(=O)NCC(=O)N2CCN(c3nc(-c4cnc(N)nc4C(F)F)nc(N4CCOCC4)n3)CC2)CC1  remaining binding (binding, competition with immobilised ligand; 1 µM): 95%
CN(c1nccc(-c2cnn3ncccc23)n1)C1CC1  remaining binding (binding; 1 µM): 100%
O=C(NCC1CCOCC1)c1n[nH]cc1NC(=O)c1c(F)cccc1F  remaining binding (binding, competition with immobilised ligand; 1 µM): 91%
c1ccc(N2CCN(Cc3nc4ccccc4[nH]3)CC2)nc1  remaining binding (binding, competition with immobilised ligand; 1 µM): 86%
O=C(c1ccc(Nc2nccc(-c3cc4ccccc4s3)n2)cc1)N1CCC(N2CCCC2)CC1  remaining binding (binding, competition with immobilised ligand; 1 µM): 1.4%
C[C@@H]1CCN(c2nccc(-c3cnn4ncccc34)n2)C1  remaining binding (binding; 1 µM): 40%
CCS(=O)(=O)c1cc2cc(C[C@](O)(CC(C)(C)c3ccc(F)cc3C(N)=O)C(F)(F)F)[nH]c2cn1  remaining binding (cell-free assay, competition with immobilised ligand; 1 µM): 100%
CNC(=O)[C@@H]1CC[C@@H](n2c(-c3ccc4cnccc4c3)nc3ccc(C(=O)NCc4cccc(C(N)=O)c4)cc32)C1  remaining binding (binding, competition with immobilised ligand; 1 µM): 91%
CCN1CCN(Cc2ccc(C(=O)Nc3ccc(C)c(Oc4ccc5c(c4)CC(=O)N5)c3)cc2C(F)(F)F)CC1  remaining binding (binding, competition with immobilised ligand; 1 µM): 100%
CN(C)c1nccc(-c2cnn3ncccc23)n1  remaining binding (binding; 1 µM): 100%
O=C(NCCCN1CCOCC1)c1ccc(Nc2ncc(Cl)c(-c3ccc(Cl)s3)n2)cc1  remaining binding (binding, competition with immobilised ligand; 1 µM): 15%
N[C@@H]1CCN(c2nccc(-c3cnn4ncccc34)n2)C1  remaining binding (binding; 1 µM): 64%
CNC(=O)c1ccc(Nc2ncc(C(F)(F)F)c(NCc3nccnc3N(C)S(C)(=O)=O)n2)cc1  remaining binding (cell-free assay, competition with immobilised ligand; 0.1 µM): 40%
O=C(c1ccc(Nc2ncc(Cl)c(-c3cc4ccccc4s3)n2)cc1)N1CCC(N2CCCC2)CC1  remaining binding (binding, competition with immobilised ligand; 1 µM): 6.7%
CN(C)c1ncc(F)c(-c2cnn3ncccc23)n1  remaining binding (binding; 1 µM): 95%
